# In the library only some 8.7% were active in any assay of this set; here they are far more common.
# Pyk2 oligo antag: antagonists of human Pyk2 oligomerization | AID 1347419 | z-score (the deposit names both 25 µM and 10 µM) | Q293 cells, Pyk2 FERM NanoBiT luminescence; active compounds read low | actives 0.83% (n = 99,000) | Q14289;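 active = Z-score of -3 or lower, scaled per plate to the spread of control and sample wells; inactive = z-score above -3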;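 note: negative z-score means lost luminescence so less FERM oligomerization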
# Target sequence (Q14289 whole entry, looked up): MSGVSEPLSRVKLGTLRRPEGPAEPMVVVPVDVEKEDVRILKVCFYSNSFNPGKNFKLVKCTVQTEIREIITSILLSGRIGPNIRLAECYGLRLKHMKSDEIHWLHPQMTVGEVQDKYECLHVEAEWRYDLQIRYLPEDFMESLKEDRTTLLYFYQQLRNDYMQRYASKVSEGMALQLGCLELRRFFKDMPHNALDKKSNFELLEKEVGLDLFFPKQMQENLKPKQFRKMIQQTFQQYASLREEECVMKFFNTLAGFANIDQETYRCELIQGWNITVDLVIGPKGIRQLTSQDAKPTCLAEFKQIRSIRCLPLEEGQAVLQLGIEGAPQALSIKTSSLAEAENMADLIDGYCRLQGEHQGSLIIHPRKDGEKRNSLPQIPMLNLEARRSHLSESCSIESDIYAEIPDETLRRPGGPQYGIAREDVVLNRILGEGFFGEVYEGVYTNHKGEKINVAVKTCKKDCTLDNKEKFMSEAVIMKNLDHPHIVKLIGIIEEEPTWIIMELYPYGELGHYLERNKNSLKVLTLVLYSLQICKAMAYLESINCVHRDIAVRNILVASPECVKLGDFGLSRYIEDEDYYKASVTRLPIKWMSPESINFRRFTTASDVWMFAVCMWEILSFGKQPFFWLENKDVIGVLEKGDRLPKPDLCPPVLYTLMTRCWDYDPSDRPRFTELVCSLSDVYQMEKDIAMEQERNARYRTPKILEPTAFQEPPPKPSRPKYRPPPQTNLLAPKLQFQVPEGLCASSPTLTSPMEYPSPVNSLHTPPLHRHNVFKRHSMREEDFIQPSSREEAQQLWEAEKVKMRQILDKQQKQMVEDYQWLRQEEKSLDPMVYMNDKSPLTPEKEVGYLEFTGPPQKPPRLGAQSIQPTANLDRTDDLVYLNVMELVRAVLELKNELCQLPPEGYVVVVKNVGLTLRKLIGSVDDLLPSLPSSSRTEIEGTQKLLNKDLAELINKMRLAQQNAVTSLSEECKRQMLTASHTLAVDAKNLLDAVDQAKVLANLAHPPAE
# PostGolgi yeast: growth inhibition of a yeast mutant, post-Golgi transport screen; post-Golgi transport phenotypic cell assay; inhibition, % at 10 µM; actives 0.9% (n = 98,000); AID 739;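 note: yeast cells grown in 1536-well plates; yeast grown about 18 h at 30C before absorbance read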
# Cav3 T inh: human Cav3.2 channel inhibition, primary screen; O95180; Cav3.2-expressing cells, Fluo-4 calcium fluorescence FDSS; active compounds read low; actives 4% (n = 100,000); B-score at 10 µM;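 active = single-dose well whose peak fluorescence ratio is a statistical outlier from its plate by either plate-standardised score or position-corrected B-score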
# tolC growth inh: E. coli tolC mutant growth inhibition; growth inhibition, % at 10 µM (by protocol); E. coli BW25113 tolC mutant growth, OD615; actives 2.2% (n = 65,000); AID 573;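 active = growth inhibition at or above a cutoff equal to the mean over every tested compound plus 3 SD, cut at about 60% in these data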;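 note: growth measured after 20 h incubation at 37 °C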
#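 Signal: optical density read at 615 nm; Assay system: E. coli ΔtolC::kan strain BW25113; Times: 20 h incubation with compound, 37 °C; Dosing: 10 µM final, single dose.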
# PostGolgi ctrl: inhibits growth of the yeast control strain | efflux-deficient yeast background strain, growth absorbance A615, 16 h | inhibition, % at 10 µM | actives 5% (n = 98,000) | AID 738
# Ecoli WT expand: blocks growth of wild type E. coli BW25113 | OD600 absorbance | growth inhibition, % at 100 µM | actives 0.15% (n = 98,000);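 active = growth inhibition above about 50% at one test dose, limit read from the data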;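 note: growth measured after 20 h incubation at 37 °C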
# An asterisk follows results filed as active; . = no result given. Cut-off read from the data, not from the text of the source, unless noted: active = inhibition above about 30%; inactive = the rest.
SMILES,Pyk2 oligo antag,PostGolgi yeast,Cav3 T inh,tolC growth inh,PostGolgi ctrl,Ecoli WT expand
CCC1CCCCN1c1nc(-c2cccc(OC)c2O)nc2ccccc12 (stereo not drawn),-0.95,-3,-1,16,41*,-8
CCCCCCCCOC(=O)C1=C(C)Nc2nnnn2C1c1cccs1 (stereo not drawn),-0.81,18,0.16,.,79*,-3
CCc1cc2c(=O)n(CC)c(SC(C)C(=O)Nc3c(C)n(C)n(-c4ccccc4)c3=O)nc2s1 (stereo not drawn),1.1,0,2.1,.,4,-1
CC(=O)c1cc(C)ccc1OC(=O)CCN1C(=O)C2C3c4ccccc4C(c4ccccc43)C2C1=O (stereo not drawn),-0.14,-5,0.52,.,-6,-1
COc1cccc(C2=Nn3c(nnc3-c3ccccc3O)SC2)c1,-0.32,10,-0.6,12,7,-7
Cc1cc(C(C)(C)C)oc1C(=O)N(CC(=O)NC1CCCC1)c1ccc(F)cc1,-1,-10,-3.9,.,13,2
CC1=C(C#N)C(Nc2ccc(C)cn2)(C(F)(F)F)C(=O)N1 (stereo not drawn),-1.2,1,0.49,.,13,-2
O=C(NNC(=O)c1cc(-c2ccc(Cl)cc2Cl)nc2ccccc12)Nc1ccccc1,-3.5*,-3,-1,.,21,-7
COC(=O)c1sc(=S)sc1C(=O)OC,0.18,0,1,-20,13,14
Cc1nc2ccccc2n2c(O)c(CC(=O)O)cc12,0.26,9,-6.3*,-6,-5,-7
Cc1ccc(/C=C/c2ccc(=O)n(Cc3ccccc3Cl)n2)cc1,-0.68,-5,-0.64,.,42*,-5
Cc1ccccc1Nc1nc(N)nc(CSc2nc3ccccc3c(=O)n2CCCO)n1,-1.2,-6,0.36,16,5,0
Cc1nnc(C)n1/N=C/c1cc(Br)cc(Br)c1O,0.64,4,-9.6*,2,11,51*
COc1cccc(C2C(C#N)=C(N)OC(C(C)(C)C)=C2C#N)c1 (stereo not drawn),0.44,8,0.35,-19,10,0
COc1cc(/C=C2\SC(=S)N(Nc3ncc(C(F)(F)F)cc3Cl)C2=O)ccc1O,-3.1*,8,-2.5,.,13,-13
CCOC(=O)c1c(C)n(O)c2ccc(Cl)cc2c1=O,0.38,-3,0.75,11,-2,4
COc1ccc(CN(C(=O)c2ccco2)c2ccc(Br)cc2)cc1OC,-1.3,-22,-4.6*,36,28,-8
O=C(CN(C1CCCCC1)S(=O)(=O)c1ccc(Cl)cc1)NCc1ccncc1,-0.92,1,-0.11,6,0,0
CCN(CC)S(=O)(=O)c1cccc(C(=O)N[C@H](C(=O)OCC(=O)NC(=O)NC)C(C)C)c1,1,-1,0.99,.,-2,8
CN(C)c1ccc(/C=C2\SC(=S)N(Nc3ncc(C(F)(F)F)cc3Cl)C2=O)cc1,-3.4*,11,-5.1*,.,12,-19
Cn1nc(-c2ccc(Cl)cc2)c2cc(C(=O)N3CCN(c4ccccn4)CC3)sc21,.,-5,-1,20,52*,-11
COc1cccc(OCCNC(=O)c2ccccc2Sc2ccccc2C#N)c1,-0.97,.,.,.,.,.
CCOC(=O)c1c(-c2ccc(C)o2)csc1NC(=O)CN1CCOCC1,-0.46,16,-3,.,-2,-4
COc1ccc(Nc2nc(Cl)nc(NCc3ccco3)n2)c(OC)c1,-0.38,-2,-1.3,.,6,-9
Cc1ccc(C)c(N2CCN(C(=O)c3ccc(NS(=O)(=O)c4c(C)noc4C)cc3)CC2)c1,-0.39,4,-8.3*,80*,14,-18
SMILES,Pyk2 oligo antag,PostGolgi yeast,Cav3 T inh,tolC growth inh,PostGolgi ctrl,Ecoli WT expand
CC(C)(C)c1ccc(-c2n[nH]c(=S)n2C2CCCC2)cc1,-1.1,-6,-3.4,.,59*,-10
Cc1cccc(C(C)(C)C)c1OCCn1ccnc1,0.93,8,-1.5,92*,2,14
O=C(CN1c2cccc3cccc(c23)S1(=O)=O)NCc1ccc2c(c1)OCO2,-0.81,5,0.055,13,2,1
FC(F)(F)c1cc(-c2ccc(Cl)cc2)nc(NCc2cccnc2)n1,-3*,6,0.71,.,8,0
Cc1cccc(C)c1N1CCN(c2nc(N(C)C)oc(=O)c2C#N)CC1,0.07,1,0.28,.,4,-1
O=C(CSc1nnc(COc2ccccc2)n1-c1ccccc1)c1ccccc1,-0.73,10,-6.1*,.,22,-11
COc1cc(/C=N/NC(=O)c2ccoc2C)cc(OC)c1OC,-0.16,.,-0.52,.,.,.
Cc1ccc(S(=O)(=O)N(CC(=O)NCCSc2ccccn2)c2cc(C)cc(C)c2)cc1,-1.8,-5,-6.4*,.,2,-18
Cc1ccccc1-n1nc(C)c2cc(C(=O)N3CCN(S(=O)(=O)c4ccc(F)cc4)CC3)sc21,-0.78,37*,0.29,8,19,-2
Cc1cccnc1Nc1nc(-c2ccc(O)c(O)c2)cs1,-0.82,-1,2.4,.,83*,23
COc1cccc(C(c2nnnn2Cc2ccccc2)N2CCN(C(=O)c3ccco3)CC2)c1OC (stereo not drawn),-0.55,8,-0.21,22,25,2
C=CCn1c(SCC(=O)Nc2ccc3c(c2)OCO3)nnc1-c1cc(Br)ccc1O,-1.6,0,-6.6*,74*,14,-3
CCCOc1ccc2oc(=O)c3c(c2c1)CCCN3C(=O)CN1CCN(C(=O)c2ccco2)CC1,.,-4,.,1,14,6
Cc1cc(N2CCCCC2)n2ncc(-c3ccccc3)c2n1,-0.33,18,0.74,75*,4,-5
CC(C)(C)C(=O)Cn1c(=N)n(Cc2ccccc2Cl)c2ccccc21,0.62,3,-5*,.,15,-6
CCOc1cc(S(=O)(=O)NCC2OCCc3ccccc32)c(OCC)cc1-n1cnnn1 (stereo not drawn),0.8,5,0.7,3,7,-8
Cc1c(C)c2cc(Cl)c(O)c(CN3CCCC(C)C3)c2oc1=O (stereo not drawn),-0.45,1,1.3,9,11,-3
CN(CCCNC(=O)COc1cc(=O)n(C)c2ccccc12)Cc1ccccc1,0.46,6,0.0054,-14,5,-5
Cc1cccc(N2C(=O)CC(N(C(=O)c3ccco3)c3cccc(C)c3)C2=O)c1 (stereo not drawn),-0.72,.,0.19,-9,.,.
CCc1nc(N2CCCC2)c(C#N)c2c1CCCC2,0.6,-10,-1.3,4,5,-7
CC(C)c1nnc(NC(=O)CC(=O)Nc2ccccc2C(=O)O)s1,-0.04,4,1.1,-4,-1,5
CCc1nc(SCc2cccnc2)[nH]c(=O)c1C,0.07,0,-0.051,-1,7,5
CS(=O)(=O)N1CCN(c2ccccc2NC(=O)c2ccc(Cl)cc2)CC1,-0.18,-1,-0.77,-12,12,-14
COC(=O)c1ccc2c(c1)NC(=O)C1CCCN21 (stereo not drawn),.,1,-4.3*,5,10,-7

# Screening data: PubChem BioAssay, several laboratories
